Assay results as given in ChEMBL document CHEMBL1135823, “Discovery and SAR of a novel selective and orally bioavailable nonpeptide classical competitive inhibitor class of protein-tyrosine phosphatase 1B” (J Med Chem, 2002).

Legend:
[1] = molecular target: T1, Tyrosine-protein phosphatase non-receptor type 1 (Homo sapiens, UniProt P18031); assay: Inhibition of human recombinant Protein-tyrosine phosphatase 1B.
T1 sequence (P18031 whole entry): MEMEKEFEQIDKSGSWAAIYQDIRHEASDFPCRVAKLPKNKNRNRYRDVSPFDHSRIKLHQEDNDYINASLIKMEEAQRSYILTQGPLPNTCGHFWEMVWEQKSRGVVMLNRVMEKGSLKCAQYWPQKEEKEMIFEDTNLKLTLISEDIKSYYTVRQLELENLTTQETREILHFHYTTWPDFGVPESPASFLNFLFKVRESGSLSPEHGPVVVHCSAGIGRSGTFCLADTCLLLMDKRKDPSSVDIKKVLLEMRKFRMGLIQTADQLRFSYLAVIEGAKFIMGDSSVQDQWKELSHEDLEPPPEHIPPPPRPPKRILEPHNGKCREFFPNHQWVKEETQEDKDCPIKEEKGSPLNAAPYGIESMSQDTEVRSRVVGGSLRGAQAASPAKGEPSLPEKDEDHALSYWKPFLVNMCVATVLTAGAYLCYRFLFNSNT
Procedure, shortened: (§1)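 Enzyme is a soluble recombinant human PTP1B (residues 1–321). Ki is measured at pH 5.5 with p-nitrophenyl phosphate (pNPP) as substrate.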

[2] = molecular target: T2, Tyrosine-protein phosphatase non-receptor type 2 (Homo sapiens, UniProt P17706); assay: Inhibition of T cell protein tyrosine phosphatase (TC-PTP) at pH 7.0; assay type: single protein
T2 sequence (P17706 whole entry): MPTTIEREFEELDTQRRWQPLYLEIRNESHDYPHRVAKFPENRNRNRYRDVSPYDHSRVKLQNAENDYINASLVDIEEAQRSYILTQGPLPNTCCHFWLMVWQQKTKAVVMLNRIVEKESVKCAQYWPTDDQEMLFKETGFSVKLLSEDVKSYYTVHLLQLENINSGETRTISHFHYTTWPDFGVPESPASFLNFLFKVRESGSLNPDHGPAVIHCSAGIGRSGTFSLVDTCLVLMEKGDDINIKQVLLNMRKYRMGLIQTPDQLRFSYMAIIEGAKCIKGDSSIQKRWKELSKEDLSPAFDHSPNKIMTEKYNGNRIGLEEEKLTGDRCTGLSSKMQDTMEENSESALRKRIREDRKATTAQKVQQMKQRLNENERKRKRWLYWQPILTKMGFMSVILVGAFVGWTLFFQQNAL
Procedure, shortened: (§2)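 Ki from a pNPP hydrolysis assay with recombinant TC-PTP, run at pH 7.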

[3] = molecular target: T1, Tyrosine-protein phosphatase non-receptor type 1; assay: Inhibitory effect against recombinant human protein-tyrosine phosphatase 1B (PTP1B), using p-nitrophenyl phosphate substrate at pH 5.5.
[4] = molecular target: Receptor-type tyrosine-protein phosphatase F (Homo sapiens, UniProt P10586); assay: Inhibitory effect against protein-tyrosine phosphatase Lar, using p-nitrophenyl phosphate as substrate at pH 5.5.
[5] = molecular target: Receptor-type tyrosine-protein phosphatase alpha (Homo sapiens, UniProt P18433); assay: Inhibitory effect against human protein-tyrosine phosphatase alpha (PTPalpha), using p-nitrophenyl phosphate substrate at pH 5.5.
Procedure, shortened: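 Ki from pNPP hydrolysis assays at pH 5.5 with recombinant PTPα or LAR.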

[6] = molecular target: T1, Tyrosine-protein phosphatase non-receptor type 1; assay: Inhibitory effect against recombinant human PTP1B (Protein Tyrosine phosphatase 1B) using p-nitrophenyl phosphate substrate at pH 5.5; procedure, shortened: as §1
[7] = Pharmacokinetic Parameter clearance was reported for Protein Tyrosine Phosphatase 1B; assay type: ADME, organism-based; conditions: in vivo
[8] = Pharmacokinetic Parameter t1/2 was reported for Protein Tyrosine Phosphatase 1B; assay type: ADME, organism-based; conditions: in vivo
[9] = Oral bioavailability; assay type: ADME, organism-based; conditions: eutheria, in vivo, read-out: f (po)
[10] = molecular target: T2, Tyrosine-protein phosphatase non-receptor type 2; assay: Inhibitory effect against inhibitory effect against T cell protein tyrosine phosphatase (TC-PTP) using p-nitrophenyl phosphate as substrate at pH 7.0; procedure, shortened: as §2
[11] = molecular target: T1, Tyrosine-protein phosphatase non-receptor type 1; assay: Inhibitory effect against recombinant human Protein-tyrosine phosphatase 1B (PTP1B) using p-nitrophenyl phosphate substrate at pH 5.5;ND is not determined; procedure, shortened: as §1
[12] = Pharmacokinetic Parameter Vss was reported for Protein Tyrosine Phosphatase 1B; assay type: ADME, organism-based; conditions: in vivo; read-out: Vss
[13] = Pharmacokinetic Parameter half life was reported for Protein Tyrosine Phosphatase 1B; assay type: ADME, organism-based; conditions: in vivo

Chain of Receptor-type tyrosine-protein phosphatase alpha (P18433 whole entry): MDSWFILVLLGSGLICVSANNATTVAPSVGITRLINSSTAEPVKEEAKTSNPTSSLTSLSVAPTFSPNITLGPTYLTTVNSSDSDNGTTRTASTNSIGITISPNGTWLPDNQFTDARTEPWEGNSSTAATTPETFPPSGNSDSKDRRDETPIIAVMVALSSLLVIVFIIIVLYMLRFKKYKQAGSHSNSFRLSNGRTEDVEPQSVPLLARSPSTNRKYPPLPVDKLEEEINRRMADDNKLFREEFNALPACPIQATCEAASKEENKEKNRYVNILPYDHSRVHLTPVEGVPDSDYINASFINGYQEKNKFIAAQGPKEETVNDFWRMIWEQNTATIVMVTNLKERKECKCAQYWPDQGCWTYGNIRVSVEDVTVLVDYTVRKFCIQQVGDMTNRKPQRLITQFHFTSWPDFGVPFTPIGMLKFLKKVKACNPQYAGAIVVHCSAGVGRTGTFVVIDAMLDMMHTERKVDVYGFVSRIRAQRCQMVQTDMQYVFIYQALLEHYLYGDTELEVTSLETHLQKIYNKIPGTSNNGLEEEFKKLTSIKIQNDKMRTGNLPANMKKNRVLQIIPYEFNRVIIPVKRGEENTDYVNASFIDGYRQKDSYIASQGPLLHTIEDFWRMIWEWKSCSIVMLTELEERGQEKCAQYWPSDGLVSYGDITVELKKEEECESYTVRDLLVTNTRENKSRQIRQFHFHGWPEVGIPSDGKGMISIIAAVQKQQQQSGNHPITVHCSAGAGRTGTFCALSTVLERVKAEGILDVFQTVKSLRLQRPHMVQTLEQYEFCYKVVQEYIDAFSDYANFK
Chain of Receptor-type tyrosine-protein phosphatase F (P10586 whole entry): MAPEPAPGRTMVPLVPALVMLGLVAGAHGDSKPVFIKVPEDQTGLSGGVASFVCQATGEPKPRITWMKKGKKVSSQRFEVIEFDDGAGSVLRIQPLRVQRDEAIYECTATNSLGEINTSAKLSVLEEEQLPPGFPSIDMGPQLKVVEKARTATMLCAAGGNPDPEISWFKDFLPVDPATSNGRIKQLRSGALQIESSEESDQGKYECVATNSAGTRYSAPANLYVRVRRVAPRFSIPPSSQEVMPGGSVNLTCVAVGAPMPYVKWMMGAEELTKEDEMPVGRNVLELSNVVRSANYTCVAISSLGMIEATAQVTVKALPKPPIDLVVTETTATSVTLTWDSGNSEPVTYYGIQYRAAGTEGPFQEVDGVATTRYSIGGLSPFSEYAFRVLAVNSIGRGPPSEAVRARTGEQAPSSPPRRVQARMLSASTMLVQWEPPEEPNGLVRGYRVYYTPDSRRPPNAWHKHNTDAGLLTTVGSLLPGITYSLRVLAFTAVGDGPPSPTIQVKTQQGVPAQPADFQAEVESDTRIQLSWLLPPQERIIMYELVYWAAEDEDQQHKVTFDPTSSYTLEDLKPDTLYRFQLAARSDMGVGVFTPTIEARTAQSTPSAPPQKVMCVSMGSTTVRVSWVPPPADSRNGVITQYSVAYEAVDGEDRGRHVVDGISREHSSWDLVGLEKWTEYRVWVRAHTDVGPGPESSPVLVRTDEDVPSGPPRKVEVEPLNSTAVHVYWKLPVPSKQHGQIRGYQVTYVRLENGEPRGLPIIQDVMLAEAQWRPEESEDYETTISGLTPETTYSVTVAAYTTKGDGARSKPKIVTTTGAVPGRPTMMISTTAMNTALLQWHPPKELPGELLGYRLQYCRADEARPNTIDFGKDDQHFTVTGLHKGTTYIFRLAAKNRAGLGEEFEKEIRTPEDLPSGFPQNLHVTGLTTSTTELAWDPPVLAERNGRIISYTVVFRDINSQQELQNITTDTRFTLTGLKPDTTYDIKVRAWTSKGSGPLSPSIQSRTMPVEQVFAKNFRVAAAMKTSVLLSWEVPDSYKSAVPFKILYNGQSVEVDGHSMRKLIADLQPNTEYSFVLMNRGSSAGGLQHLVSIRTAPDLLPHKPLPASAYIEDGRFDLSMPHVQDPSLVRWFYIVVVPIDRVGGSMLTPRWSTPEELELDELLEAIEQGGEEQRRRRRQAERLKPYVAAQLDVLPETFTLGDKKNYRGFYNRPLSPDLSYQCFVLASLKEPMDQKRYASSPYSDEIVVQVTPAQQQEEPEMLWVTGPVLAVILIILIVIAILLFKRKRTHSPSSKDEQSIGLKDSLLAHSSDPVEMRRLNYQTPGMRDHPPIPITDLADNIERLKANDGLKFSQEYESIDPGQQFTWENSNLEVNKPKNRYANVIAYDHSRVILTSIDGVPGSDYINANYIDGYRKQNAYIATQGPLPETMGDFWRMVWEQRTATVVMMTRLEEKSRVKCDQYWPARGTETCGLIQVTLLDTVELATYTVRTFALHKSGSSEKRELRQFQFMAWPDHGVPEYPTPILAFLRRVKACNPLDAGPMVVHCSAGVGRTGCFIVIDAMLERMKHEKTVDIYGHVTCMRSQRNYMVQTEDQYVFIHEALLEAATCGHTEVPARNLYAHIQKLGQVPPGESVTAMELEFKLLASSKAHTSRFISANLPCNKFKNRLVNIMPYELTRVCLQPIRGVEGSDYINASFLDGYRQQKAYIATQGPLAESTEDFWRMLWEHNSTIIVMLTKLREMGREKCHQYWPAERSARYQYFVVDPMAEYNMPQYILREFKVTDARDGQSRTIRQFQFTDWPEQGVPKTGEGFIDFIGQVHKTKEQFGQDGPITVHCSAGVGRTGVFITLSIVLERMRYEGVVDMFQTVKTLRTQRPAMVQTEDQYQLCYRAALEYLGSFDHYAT

Row | Structure (SMILES) | Ki [1] | Ki [3] | Ki [4] | Ki [5] | further results
1 | CN1CCc2c(sc(NC(=O)C(=O)O)c2C(=O)O)C1 | 11 µM | 1 µM | – | – | Ki [2]: 22 µM
2 | O=C(O)C(=O)Nc1sc2c(c1C(=O)O)CCN(Cc1ccc3ccccc3n1)C2 | 29 µM | 1.8 µM | – | – | –
3 | O=C(O)C(=O)Nc1sc2c(c1C(=O)O)CCN(CCc1ccccn1)C2 | 12 µM | – | – | – | Ki [2]: 19 µM
4 | O=C(O)C(=O)Nc1cc(-c2ccccc2)sc1C(=O)O | – | 13 µM | 90 µM | 250 µM | –
5 | COc1cccc(CN2CCc3c(sc(NC(=O)C(=O)O)c3C(=O)O)C2)c1 | 8.3 µM | 0.7 µM | – | – | –
6 | O=C1CCc2c(sc(NC(=O)C(=O)O)c2C(=O)O)C1 | – | 1.3 µM | – | 52 µM | –
7 | O=C(O)C(=O)Nc1sc2c(c1C(=O)O)CCN(CCC(c1ccccc1)c1ccccc1)C2 | 5.9 µM | – | – | – | –
8 | O=C(O)C(=O)Nc1sc2c(c1C(=O)O)CCCCC2 | – | 12 µM | 400 µM | 320 µM | –
9 | O=C(O)C(=O)Nc1sc2c(c1C(=O)O)CCCC2 | – | – | 410 µM | 290 µM | –
10 | O=C(O)C(=O)Nc1sc2c(c1C(=O)O)CCN(Cc1ccncc1)C2 | 12 µM | 1.1 µM | – | – | –
11 | O=C(O)COc1ccc(-c2cc(NC(=O)C(=O)O)c(C(=O)O)s2)cc1 | – | 2.5 µM | 50 µM | 200 µM | –
12 | O=C(O)C(=O)Nc1sc2c(c1C(=O)O)CCN(Cc1ccccn1)C2 | 23 µM | 1 µM | – | – | Ki [2]: 48 µM
13 | O=C(O)C(=O)Nc1cnccc1C(=O)O | – | 160 µM | > 2000 µM | 1000 µM | –
14 | O=C(O)C(=O)Nc1sc2c(c1C(=O)O)CCN(CCc1ccc(OCc3ccccc3)cc1)C2 | 15 µM | – | – | – | Ki [2]: 10 µM
15 | O=C(O)C(=O)Nc1cc(-c2ccsc2)sc1C(=O)O | – | 11 µM | 90 µM | 200 µM | –
16 | O=C(O)C(=O)Nc1cc(-c2ccc(Oc3ccccc3)cc2)sc1C(=O)O | – | 26 µM | – | 93 µM | –
17 | Cc1cccc(C(=O)O)c1NC(=O)C(=O)O | – | – | > 2000 µM | > 2000 µM | Ki [6]: 1100 µM
18 | O=C(O)C(=O)Nc1sc2c(c1C(=O)O)CCOC2 | – | – | – | 170 µM | clearance [7]: 17 mL/min/kg; half-life [8]: 1.3 h; bioavailability [9]: 85%
19 | O=C(O)C(=O)Nc1sc2c(c1C(=O)O)CCN(Cc1ccccc1)C2 | 14 µM | 1 µM | – | – | Ki [2]: 24 µM
20 | O=C(O)C(=O)Nc1sc2c(c1C(=O)O)CCN(Cc1ccc3ccccc3c1)C2 | 42 µM | – | – | – | Ki [10]: 34 µM
21 | COc1cccc(-c2cc(NC(=O)C(=O)O)c(C(=O)O)s2)c1 | – | 12 µM | – | 530 µM | –
22 | O=C(O)C(=O)Nc1cscc1C(=O)O | – | – | – | – | Ki [11]: 75 µM
23 | O=C(O)C(=O)Nc1ccccc1C(=O)O | – | – | > 2000 µM | 870 µM | –
24 | O=C(O)C(=O)Nc1sc2c(c1C(=O)O)CCN(CCc1cccc3ccccc13)C2 | 11 µM | – | – | – | Ki [2]: 11 µM
25 | O=C(O)C(=O)Nc1sc2c(c1C(=O)O)CCN(CCc1ccc(-c3ccccc3)cc1)C2 | 8 µM | – | – | – | Ki [2]: 12 µM
26 | O=C(O)C(=O)Nc1sc2c(c1C(=O)O)CCC(O)C2 (stereo not drawn) | – | 2 µM | – | 215 µM | –
27 | O=C(O)C(=O)Nc1sc2c(c1C(=O)O)CCNC2 | 4.7 µM | 0.29 µM | – | – | Vd [12]: 0.9 L/kg; clearance [7]: 6.4 mL/min/kg; bioavailability [9]: 56%; half-life [13]: 2.8 h; Ki [2]: 9.4 µM
28 | O=C(O)C(=O)Nc1sc2c(c1C(=O)O)CC[S+]([O-])C2 (stereo not drawn) | – | 5.1 µM | – | 363 µM | –

Row | Structure (SMILES) | Ki [1] | Ki [3] | Ki [4] | Ki [5] | further results
29 | O=C(O)C(=O)Nc1sc2c(c1C(=O)O)CCSC2 | – | 8.3 µM | – | 100 µM | –
30 | O=C(O)C(=O)Nc1sc2c(c1C(=O)O)CCC2 | – | 12 µM | 900 µM | 340 µM | –
31 | COc1cc(OC)cc(-c2cc(NC(=O)C(=O)O)c(C(=O)O)s2)c1 | – | 8 µM | – | 1790 µM | –
32 | Nc1cccc(-c2cc(NC(=O)C(=O)O)c(C(=O)O)s2)c1 | – | 6.1 µM | 113 µM | 250 µM | –
33 | O=C(O)C(=O)Nc1cc(-c2ccc(Cl)cc2)sc1C(=O)O | – | 10 µM | 160 µM | 100 µM | –
34 | O=C(O)C(=O)Nc1sc2c(c1C(=O)O)CCN(Cc1cccnc1)C2 | 12 µM | 0.9 µM | – | – | –
35 | Cc1csc(C(=O)O)c1NC(=O)C(=O)O | – | 2000 µM | 2000 µM | > 2000 µM | –
36 | O=C(O)C(=O)Nc1cc(-c2cccc([N+](=O)[O-])c2)sc1C(=O)O | – | 4.7 µM | 165 µM | 700 µM | –
37 | CC(C)Cc1ccc(-c2cc(NC(=O)C(=O)O)c(C(=O)O)s2)cc1 | – | 13 µM | 50 µM | 100 µM | –
38 | O=C(O)C(=O)Nc1ccsc1C(=O)O | – | 37 µM | 2000 µM | > 2000 µM | –
39 | COc1ccc(-c2cc(NC(=O)C(=O)O)c(C(=O)O)s2)cc1 | – | 9 µM | – | 150 µM | –
40 | O=C(O)C(=O)Nc1ccc(I)cc1C(=O)O | – | – | 420 µM | 89 µM | Ki [6]: 14 µM
41 | CN(C(=O)C(=O)O)c1ccccc1C(=O)O | – | 1100 µM | > 2000 µM | > 2000 µM | –
42 | Cc1cccc(NC(=O)C(=O)O)c1C(=O)O | – | 1700 µM | > 2000 µM | > 2000 µM | –
43 | O=C(O)C(=O)Nc1cc(-c2ccc(O)cc2)sc1C(=O)O | – | 4.5 µM | – | 210 µM | –
44 | O=C(O)C(=O)Nc1ccc2cc[nH]c2c1C(=O)O | – | 18 µM | 550 µM | 800 µM | –
45 | O=C(O)C(=O)Nc1sc2c(c1C(=O)O)CCN(CCc1ccsc1)C2 | 9 µM | – | – | – | Ki [2]: 12 µM
46 | O=C(O)C(=O)Nc1cc2[nH]ccc2cc1C(=O)O | – | 8 µM | 450 µM | 180 µM | –
47 | O=C(O)C(=O)Nc1sc2c(c1C(=O)O)CCN(CCc1ccncc1)C2 | 8.7 µM | – | – | – | Ki [2]: 13 µM
48 | O=C(O)C(=O)Nc1sccc1C(=O)O | – | 108 µM | > 2000 µM | – | –
49 | O=C(O)C(=O)Nc1sc2c(c1C(=O)O)CCS(=O)(=O)C2 | – | 6.1 µM | – | 322 µM | –
50 | O=C(O)C(=O)Nc1cc(-c2ccc(OCc3ccccc3)cc2)sc1C(=O)O | – | 16 µM | – | 65 µM | –
51 | O=C(O)C(=O)Nc1sc2c(c1C(=O)O)CCN(CCc1ccccc1OCc1ccccc1)C2 | 16 µM | – | – | – | Ki [2]: 17 µM
52 | O=C(O)C(=O)Nc1ccc(-c2ccccc2)cc1C(=O)O | – | 14 µM | 700 µM | 280 µM | –
53 | COc1ccc(-c2cc(NC(=O)C(=O)O)c(C(=O)O)s2)cc1OC | – | 25 µM | – | 980 µM | –
54 | O=C(O)C(=O)Nc1cc(-c2ccc(F)cc2)sc1C(=O)O | – | 8 µM | 110 µM | 210 µM | –
55 | O=C(O)C(=O)Nc1sc2c(c1C(=O)O)CCN(CCCc1ccccc1)C2 | 7.3 µM | – | – | – | Ki [2]: 12 µM
